Source: ChEMBL document CHEMBL2029339, “Acylthiourea, acylurea, and acylguanidine derivatives with potent hedgehog inhibiting activity” (J Med Chem, 2012)
Calls of active or inactive are those of the source. The calls are words filed in the database; no cut-off is given here.

Experiments:
C3H 10T1/2 [1] = test: Inhibition of SAG-induced differentiation of mouse mesenchymal pluripotent C3H10T1/2 cells to alkaline phosphatase positive oeseoblasts after 6 days; details: C3H 10T1/2, 6 days
[2] = Antiproliferative activity against SAG-induced rat cerebellar granule cell precursors by [3H]-thymidine incorporation assay; format: functional
Procedure, shortened: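 Primary rat cerebellar granule cell precursors stimulated with SAG (0.01 μM) together with increasing concentrations of test compound. Proliferation read as [3H]-thymidine incorporation, expressed as % of maximal SAG response. Quadruplicates, n = 3–10 independent experiments. IC50 and Hill coefficient obtained by curve fitting.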

[3] = target: Smoothened (Mus musculus) (UniProt P56726); test: Inhibition of Smo-mediated Hh signaling in mouse Shh-light2 cells at 3 uM by luciferase reporter gene assay; details: Shh Light II
[4] = target: Smoothened (Mus musculus) (UniProt P56726); test: Inhibition of Smo-mediated Hh signaling in mouse Shh-light2 cells by luciferase reporter gene assay
Protein smoothened = Protein smoothened (Homo sapiens, UniProt Q99835); test: Displacement of BODIPY-labelled cyclopamine from human Smo receptor expressed in HEK293 cells after 2 hrs by fluorescence microscopy; format: cell-based
Procedure, shortened: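 HEK293 cells stably expressing human Smo, grown on poly-D-lysine coverslips and fixed in 4% paraformaldehyde. BODIPY fluorescence above the no-probe background, normalized to DAPI nuclear area in 3–4 fields per coverslip, given as % of probe-alone signal.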

Rattus norvegicus = organism: Rattus norvegicus; test: Antiproliferative activity against rat cerebellar granule cell precursors at 1 uM by [3H]-thymidine incorporation assay; format: functional
C3H 10T1/2 [5] = test: Inhibition of SAG-induced differentiation of mouse mesenchymal pluripotent C3H10T1/2 cells to alkaline phosphatase positive oeseoblasts at 10 uM after 6 days; details: C3H 10T1/2, 6 days
[6] = target: Smoothened (Mus musculus) (UniProt P56726); test: Antagonist activity at Smo receptor
[7] = target: Smoothened (Mus musculus) (UniProt P56726); test: Inhibition of Smo-mediated Hh signaling in mouse Shh-light2 cells at 0.3 uM by luciferase reporter gene assay; details: Shh Light II
[8] = Ratio of Cur61414 IC50 to compound IC50 for inhibition of SAG-induced rat cerebellar granule cell precursors by [3H]-thymidine incorporation assay; format: functional
[9] = Ratio of cyclopamine IC50 to compound IC50 for inhibition of SAG-induced rat cerebellar granule cell precursors by [3H]-thymidine incorporation assay; format: functional

Sequence of Protein smoothened (Q99835 whole entry): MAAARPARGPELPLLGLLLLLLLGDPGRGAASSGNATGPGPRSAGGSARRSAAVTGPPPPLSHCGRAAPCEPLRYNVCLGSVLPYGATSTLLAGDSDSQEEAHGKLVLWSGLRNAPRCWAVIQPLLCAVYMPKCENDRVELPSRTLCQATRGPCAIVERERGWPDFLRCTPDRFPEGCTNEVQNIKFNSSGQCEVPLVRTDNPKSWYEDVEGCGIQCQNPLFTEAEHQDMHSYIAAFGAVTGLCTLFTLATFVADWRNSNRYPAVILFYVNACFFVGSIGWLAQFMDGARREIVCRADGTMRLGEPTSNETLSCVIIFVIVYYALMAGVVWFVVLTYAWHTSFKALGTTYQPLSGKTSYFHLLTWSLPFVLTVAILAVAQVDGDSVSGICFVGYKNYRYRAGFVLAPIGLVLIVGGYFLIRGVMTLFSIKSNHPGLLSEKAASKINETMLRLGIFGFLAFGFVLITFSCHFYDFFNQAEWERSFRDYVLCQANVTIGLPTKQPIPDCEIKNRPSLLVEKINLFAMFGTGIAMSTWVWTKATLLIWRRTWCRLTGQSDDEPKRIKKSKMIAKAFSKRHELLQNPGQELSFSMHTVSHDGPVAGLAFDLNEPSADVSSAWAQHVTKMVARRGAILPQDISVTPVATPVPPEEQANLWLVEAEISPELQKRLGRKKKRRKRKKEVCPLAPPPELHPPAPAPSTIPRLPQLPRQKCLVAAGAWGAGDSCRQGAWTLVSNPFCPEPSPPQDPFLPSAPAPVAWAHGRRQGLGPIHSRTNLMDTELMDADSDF
Sequence of Smoothened (Mus musculus) (P56726 whole entry, looked up): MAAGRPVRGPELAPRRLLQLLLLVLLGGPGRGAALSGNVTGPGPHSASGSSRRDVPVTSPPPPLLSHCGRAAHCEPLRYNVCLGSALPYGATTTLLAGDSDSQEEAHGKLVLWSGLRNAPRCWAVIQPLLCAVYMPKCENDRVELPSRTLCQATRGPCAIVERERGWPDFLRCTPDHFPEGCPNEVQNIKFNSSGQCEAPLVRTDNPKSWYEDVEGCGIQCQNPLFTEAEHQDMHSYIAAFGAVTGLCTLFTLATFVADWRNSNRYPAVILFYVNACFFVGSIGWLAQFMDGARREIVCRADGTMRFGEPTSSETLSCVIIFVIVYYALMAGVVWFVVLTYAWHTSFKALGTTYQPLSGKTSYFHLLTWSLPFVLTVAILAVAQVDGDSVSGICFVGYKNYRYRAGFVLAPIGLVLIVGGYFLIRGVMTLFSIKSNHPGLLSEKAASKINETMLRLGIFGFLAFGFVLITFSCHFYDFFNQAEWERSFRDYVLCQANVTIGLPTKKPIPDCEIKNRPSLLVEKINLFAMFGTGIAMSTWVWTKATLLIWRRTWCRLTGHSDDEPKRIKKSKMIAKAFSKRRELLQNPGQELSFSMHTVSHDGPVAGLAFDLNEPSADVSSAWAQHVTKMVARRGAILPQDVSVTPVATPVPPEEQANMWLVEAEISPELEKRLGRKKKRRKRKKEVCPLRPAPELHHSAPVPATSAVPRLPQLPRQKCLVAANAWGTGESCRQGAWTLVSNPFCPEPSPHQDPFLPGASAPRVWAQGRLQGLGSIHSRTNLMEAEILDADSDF

SMILES | IC50 (C3H 10T1/2 [1]) | IC50 [2] | inhibition [3] | IC50 [4] | IC50 (Protein smoothened) | Activity (Rattus norvegicus) | inhibition at 10 µM (C3H 10T1/2 [5]) | IC50 [6] | inhibition [7] | Ratio IC50 [8] | Ratio IC50 [9]
COc1cc(C(=O)NC(=O)Nc2cccc(NC(=O)c3ccccc3)c2)cc(OC)c1OC | 0.13 µM | 0.106 µM | 96% | 0.16 µM | 0.107 µM | inactive | 101% | 0.16 µM | 76% | – | –
COc1cccc(CN(C(=O)CC(C)(C)C)[C@H]2C[C@@H](C(=O)N3CCNCC3)N(Cc3ccc4c(c3)OCO4)C2)c1 | 0.3 µM | 0.095 µM | – | 0.14 µM | – | – | – | – | – | – | –
CC1=C2C[C@H]3[C@@H](CC=C4C[C@@H](O)CC[C@@]43C)[C@@H]2CC[C@]12O[C@@H]1C[C@H](C)CN[C@H]1[C@H]2C [CYCLOPAMINE] | 0.62 µM | 0.1 µM | – | – | – | – | 98% | – | – | – | –
CS(=O)(=O)c1ccc(C(=O)Nc2ccc(Cl)c(-c3ccccn3)c2)c(Cl)c1 [VISMODEGIB] | 0.011 µM | 0.004 µM | – | – | – | – | 99% | – | – | – | –
COc1cc(C(=O)NC(=O)Nc2cccc(NC(=O)c3cc4ccccc4[nH]3)c2)cc(OC)c1OC | 0.22 µM | – | 90% | 0.11 µM | – | – | 97% | – | 85% | – | –
COc1cc(C(=O)NC(=S)Nc2ccc(Cl)c(NC(=O)c3ccc(-c4ccccc4)cc3)c2)cc(OC)c1OC | 0.38 µM | – | 99% | 0.13 µM | – | – | 101% | – | 85% | – | –
COc1cc(C(=O)NC(=N)Nc2ccc(C)c(NC(=O)c3ccc(-c4ccccc4)cc3)c2)cc(OC)c1OC | 0.011 µM | 0.006 µM | – | 0.015 µM | 0.005 µM | inactive | – | – | – | 20 | 20
COc1cc(C(=O)NC(=O)Nc2ccc(C)c(NC(=O)c3ccc(-c4ccccc4)cc3)c2)cc(OC)c1OC | 0.025 µM | 0.006 µM | 99% | 0.013 µM | 0.024 µM | inactive | 101% | – | 96% | 20 | 20
COc1cc(C(=O)NC(=S)Nc2ccc(C)c(NC(=O)c3ccc(-c4ccc(F)cc4)cc3)c2)cc(OC)c1OC | 0.03 µM | – | 97% | 0.029 µM | – | – | 86% | – | 96% | – | –
COc1cc(C(=O)NC(=S)Nc2ccc(Cl)c(NC(=O)c3ccccc3)c2)cc(OC)c1OC | 0.99 µM | – | 89% | 0.19 µM | – | – | 96% | – | 69% | – | –
COc1cc(C(=O)NC(=S)Nc2ccc(C)c(NC(=O)c3ccc(-c4ccccc4)cc3)c2)cc(OC)c1OC | 0.06 µM | 0.009 µM | 98% | 0.041 µM | 0.063 µM | inactive | 100% | – | 98% | 20 | 20
COc1cc(C(=O)NC(=N)Nc2cccc(NC(=O)c3ccccc3)c2)cc(OC)c1OC | 0.43 µM | – | – | 0.29 µM | – | – | – | 0.29 µM | – | – | –
COc1cc(C(=O)NC(=S)Nc2ccc(C)c(C(=O)Nc3ccccc3)c2)cc(OC)c1OC | 2.5 µM | – | 89% | 1.8 µM | – | – | 99% | – | 13% | – | –
COc1cc(C(=O)NC(=S)Nc2cccc(NC(=O)c3ccccc3)c2)cc(OC)c1OC | 0.9 µM | 0.338 µM | 96% | 0.65 µM | 0.3 µM | inactive | 96% | 0.65 µM | 15% | – | –
COc1cc(C(=O)NC(=O)Nc2ccc(Cl)c(NC(=O)c3ccc(-c4ccccc4)cc3)c2)cc(OC)c1OC | 0.1 µM | – | 98% | 0.08 µM | – | – | 72% | – | 95% | – | –
COc1cc(C(=O)NC(=S)Nc2ccc(Cl)c(C(=O)Nc3ccccc3)c2)cc(OC)c1OC | 1.5 µM | – | 95% | 0.52 µM | – | – | 96% | – | 11% | – | –
